Measurements as given in ChEMBL document CHEMBL1177643, “Synthesis, DNA-binding ability and anticancer activity of benzothiazole/benzoxazole-pyrrolo[2,1-c][1,4]benzodiazepine conjugates” (Bioorg Med Chem, 2010).
“And” between values parts separate entries of the source, which are not always exact repeats. Equal values may be shown once.

Experiments:
SK-MEL-5 = assay: Growth inhibition of human SK-MEL-5 cells after 48 hrs by sulforhodamine B assay; type: functional; conditions: SK-MEL-5, 48 h
In short: (§1)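 Panel of 60 human cancer cell lines; for each compound, dose–response curves per cell line measured at a minimum of five concentrations at 10-fold dilutions. Cells exposed continuously to drug for 48 h, and growth was read out by sulforhodamine B staining.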

UACC-62 = assay: Growth inhibition of human UACC62 cells after 48 hrs by sulforhodamine B assay; type: functional; conditions: UACC-62, 48 h; in short: as §1
TK-10 = assay: Growth inhibition of human TK10 cells after 48 hrs by sulforhodamine B assay; type: functional; conditions: TK-10, 48 h; in short: as §1
COLO 205 = assay: Growth inhibition of human COLO205 cells after 48 hrs by sulforhodamine B assay; type: functional; conditions: COLO 205, 48 h
In short: (§2)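 Dose–response in each cell line over at least five concentrations at 10-fold dilutions, with 48 h continuous exposure and sulforhodamine B read-out.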

MDA-MB-231 = assay: Growth inhibition of human MDA-MB-231 cells after 48 hrs by sulforhodamine B assay; type: functional; conditions: MDA-MB-231, 48 h; in short: as §1
CCRF-CEM = assay: Growth inhibition of human CCRF-CEM cells after 48 hrs by sulforhodamine B assay; type: functional; in short: as §2
UACC-257 = assay: Growth inhibition of human UACC257 cells after 48 hrs by sulforhodamine B assay; type: functional; conditions: UACC-257, 48 h; in short: as §1
SF-268 = assay: Growth inhibition of human SF268 cells after 48 hrs by sulforhodamine B assay; type: functional; conditions: SF-268, 48 h; in short: as §1
HT-29 [1] = assay: Growth inhibition of human HT-29 cells after 48 hrs by sulforhodamine B assay; type: functional; conditions: HT-29, 48 h; in short: as §1
SK-OV-3 = assay: Growth inhibition of human SKOV3 cells after 48 hrs by sulforhodamine B assay; type: functional; conditions: SK-OV-3, 48 h; in short: as §1
MOLT-4 = assay: Growth inhibition of human MOLT4 cells after 48 hrs by sulforhodamine B assay; type: functional; conditions: MOLT-4, 48 h; in short: as §1
SN12C = assay: Growth inhibition of human SN12C cells after 48 hrs by sulforhodamine B assay; type: functional; in short: as §1
NCI-H226 = assay: Growth inhibition of human NCI-H226 cells after 48 hrs by sulforhodamine B assay; type: functional; conditions: NCI-H226, 48 h; in short: as §1
NCI-H322M = assay: Growth inhibition of human NCI-H322M cells after 48 hrs by sulforhodamine B assay; type: functional; in short: as §1
U-251 = assay: Growth inhibition of human U251 cells after 48 hrs by sulforhodamine B assay; type: functional; conditions: U-251, 48 h; in short: as §1
SK-MEL-2 = assay: Growth inhibition of human SK-MEL-2 cells after 48 hrs by sulforhodamine B assay; type: functional; conditions: SK-MEL-2, 48 h; in short: as §1
T47D = assay: Growth inhibition of human T47D cells after 48 hrs by sulforhodamine B assay; type: functional; in short: as §1
ACHN = assay: Growth inhibition of human ACHN cells after 48 hrs by sulforhodamine B assay; type: functional; in short: as §2
Calf thymus DNA = assay: Binding affinity to calf thymus duplex-form DNA assessed as cleavage of pBR322 after 16 hrs by restriction endonuclease digestion assay in presence of BamHI; type: nucleic-acid assay; conditions: Bos taurus
In short: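 pBR322 DNA (500 ng) preincubated with compound (5–30 μM) 16 h at 37 °C, then digested with BamHI (20 U) 1 h at 37 °C. Products run on 1% agarose in Tris–acetate EDTA, 80 V, 2 h. Read-out was ethidium bromide staining under UV, with an undigested and a fully digested control.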

NCI-H23 = assay: Growth inhibition of human NCI-H23 cells after 48 hrs by sulforhodamine B assay; type: functional; conditions: NCI-H23, 48 h; in short: as §1
DU-145 = assay: Growth inhibition of human DU145 cells after 48 hrs by sulforhodamine B assay; type: functional; conditions: DU-145, 48 h; in short: as §2
HT-29 [2] = assay: Antitumor activity against human HT-29 cells xenografted in SCID mouse assessed as reduction tumor volume at 30 mg/kg, ip measured on day 32; type: functional; conditions: route intraperitoneal
In short: (§3)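 HT29 xenografts in scid mice; dosing ip on days 1, 5 and 9 (q4d), 5 or 10 mg/kg per dose (total 15 or 30 mg/kg); vehicle control group. Tumour volume, body weight and toxicity followed for 35 days. Relative tumour volume = volume on given day / volume on day 1; T/C = mean RTV treated / mean RTV control.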

A-375 [3] = assay: Cell cycle arrest in human A375 cells assessed as accumulation at S phase at 1 uM after 24 hrs using propidium iodide staining by flow cytometry; type: functional
In short: (§4)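 A375 cells (5×10^5) grown 24 h, then exposed to compound 24 h (DMSO control). Trypsin–EDTA harvest, fixed in ice-cold 70% ethanol at 4 °C 30 min, RNase A 37 °C 30 min, propidium iodide staining. DNA content measured by flow cytometry on 20,000 events, gated as sub-G1/G0, G1, S and G2/M.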

A-375 [4] = assay: Cell cycle arrest in human A375 cells assessed as accumulation at G0/G1 phase at 0.5 uM after 24 hrs using propidium iodide staining by flow cytometry; type: functional; in short: as §4
A-375 [5] = assay: Induction of apoptosis in human A375 cells at 2 uM; type: functional, cell-based
In short: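 A375 melanoma cells (5 × 10⁵ per 60 mm dish) grown 24 h, then exposed to 2 μM compound (final) for 24 h; DMSO-treated cells as control. Cells harvested with trypsin–EDTA, fixed in ice-cold 70% ethanol, treated with RNase A, and stained with propidium iodide. DNA content of 20,000 events read by flow cytometry; sub-G1 (G0) area taken as apoptotic.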

HT-29 [6] = assay: Antitumor activity against human HT-29 cells xenografted in SCID mouse assessed as reduction tumor volume at 30 mg/kg, ip measured on day 21; type: functional; conditions: route intraperitoneal; in short: as §3
[7] = Toxicity in SCID mouse; type: organism-based; conditions: in vivo
HT-29 [8] = assay: Antitumor activity against human HT-29 cells xenografted in SCID mouse assessed as reduction tumor volume at 15 mg/kg, ip measured on day 17; type: functional; conditions: route intraperitoneal; in short: as §3
HT-29 [9] = assay: Antitumor activity against human HT-29 cells xenografted in SCID mouse assessed as reduction tumor volume at 15 mg/kg, ip measured on day 5; type: functional; conditions: route intraperitoneal; in short: as §3
HT-29 [10] = assay: Antitumor activity against human HT-29 cells xenografted in SCID mouse assessed as reduction tumor volume at 15 mg/kg, ip measured on day 25; type: functional; conditions: route intraperitoneal; in short: as §3
HT-29 [11] = assay: Antitumor activity against human HT-29 cells xenografted in SCID mouse assessed as reduction tumor volume at 15 mg/kg, ip measured on day 14; type: functional; conditions: route intraperitoneal; in short: as §3
Mus musculus = assay: Toxicity in SCID mouse assessed as mortality at 50 mg/kg, ip; type: organism-based; parameters: dose 50 mg/kg, route intraperitoneal; conditions: in vivo
A-375 [12] = assay: Cell cycle arrest in human A375 cells assessed as accumulation at sub-G0 phase at 0.5 uM after 24 hrs using propidium iodide staining by flow cytometry; type: functional; in short: as §4
HT-29 [13] = assay: Antitumor activity against human HT-29 cells xenografted in SCID mouse assessed as reduction tumor volume at 30 mg/kg, ip measured on day 28; type: functional; conditions: route intraperitoneal; in short: as §3
A-375 [14] = assay: Cell cycle arrest in human A375 cells assessed as accumulation at G1 phase at 0.5 uM after 24 hrs using propidium iodide staining by flow cytometry; type: functional; in short: as §4
HT-29 [15] = assay: Antitumor activity against human HT-29 cells xenografted in SCID mouse assessed as reduction tumor volume at 15 mg/kg, ip measured on day 28; type: functional; conditions: route intraperitoneal; in short: as §3

Q: For `COc1cc2c(cc1OCCCCC(=O)Nc1ccc(-c3nc4ccccc4s3)cc1)N=C[C@@H]1CCCN1C2=O`, which GI50 (SK-MEL-5) is on record?
A: 1780 nM

Q: And the GI50 (UACC-62)?
A: 1740 nM

Q: And the GI50 (TK-10)?
A: 3240 nM

Q: And the GI50 (COLO 205)?
A: 1700 nM

Q: And the GI50 (MDA-MB-231)?
A: 2090 nM

Q: And the GI50 (CCRF-CEM)?
A: 1200 nM

Q: And the GI50 (UACC-257)?
A: 1740 nM

Q: And the GI50 (SF-268)?
A: 2040 nM

Q: And the GI50 (HT-29 [1])?
A: 2140 nM

Q: What about the GI50 (SK-OV-3) of the same compound?
A: 4470 nM

Q: What about the GI50 (MOLT-4) of the same compound?
A: 1620 nM

Q: What about the GI50 (SN12C) of the same compound?
A: 2820 nM

Q: And the GI50 (NCI-H226)?
A: 2880 nM

Q: And the GI50 (NCI-H322M)?
A: 2820 nM

Q: What about the GI50 (U-251) of the same compound?
A: 1910 nM

Q: What about the GI50 (SK-MEL-2) of the same compound?
A: 1950 nM

Q: And the GI50 (T47D)?
A: 1950 nM

Q: What about the GI50 (ACHN) of the same compound?
A: 3020 nM

Q: Which results are given for `COc1cc(-c2nc3ccccc3s2)ccc1OCCCCOc1cc2c(cc1OC)C(=O)N1CCC[C@H]1C=N2`?
A: GI50 (SK-MEL-5): 407 nM; Activity (Calf thymus DNA): Dose-dependent effect; GI50 (UACC-62): 1120 nM; GI50 (TK-10): 1510 nM; GI50 (COLO 205): 692 nM; GI50 (MDA-MB-231): 525 nM; GI50 (CCRF-CEM): 339 nM; GI50 (UACC-257): 2190 nM; GI50 (SF-268): 1230 nM; GI50 (HT-29 [1]): 537 nM; GI50 (NCI-H23): 1480 nM; GI50 (SK-OV-3): 2400 nM; GI50 (MOLT-4): 676 nM; GI50 (DU-145): 302 nM; GI50 (SN12C): 955 nM; GI50 (NCI-H226): 2400 nM; GI50 (NCI-H322M): 2570 nM; GI50 (U-251): 417 nM; GI50 (SK-MEL-2): 1230 nM; GI50 (T47D): 257 nM; GI50 (ACHN): 776 nM

Q: Which T/C (HT-29 [2]) does the source give for `COc1cc(-c2nc3ccccc3s2)ccc1OCCCCCOc1cc2c(cc1OC)C(=O)N1CCC[C@H]1C=N2` here?
A: 0.76%

Q: What about the Activity (A-375 [3]) of the same compound?
A: 15.42%

Q: And the GI50 (SK-MEL-5)?
A: 24.6 nM

Q: What about the Activity (A-375 [4]) of the same compound?
A: 67.08%

Q: And the Activity (Calf thymus DNA)?
A: Dose-dependent effect

Q: And the GI50 (UACC-62)?
A: 81.3 nM

Q: And the Activity (A-375 [5])?
A: Dose-dependent effect

Q: And the T/C (HT-29 [6])?
A: 0.58%

Q: What about the GI50 (TK-10) of the same compound?
A: 331 nM

Q: And the GI50 (COLO 205)?
A: 60.3 nM

Q: And the GI50 (MDA-MB-231)?
A: 89.1 nM

Q: What about the GI50 (CCRF-CEM) of the same compound?
A: 21.9 nM

Q: And the GI50 (UACC-257)?
A: 186 nM

Q: And the MTD [7]?
A: < 50 mg/kg

Q: And the GI50 (SF-268)?
A: 347 nM

Q: What about the GI50 (HT-29 [1]) of the same compound?
A: 40.7 nM

Q: What about the GI50 (NCI-H23) of the same compound?
A: 61.7 nM

Q: And the T/C (HT-29 [8])?
A: 0.65% and 0.28%

Q: What about the T/C (HT-29 [9]) of the same compound?
A: 0.65% and 0.62%

Q: And the GI50 (SK-OV-3)?
A: 178 nM

Q: And the GI50 (MOLT-4)?
A: 43.6 nM

Q: What about the T/C (HT-29 [10]) of the same compound?
A: 0.72% and 0.2%

Q: And the GI50 (DU-145)?
A: 33.9 nM

Q: What about the GI50 (SN12C) of the same compound?
A: 200 nM

Q: What about the GI50 (NCI-H226) of the same compound?
A: 214 nM

Q: And the T/C (HT-29 [11])?
A: 0.58% and 0.3%

Q: And the Activity (Mus musculus)?
A: Non-toxic

Q: What about the GI50 (NCI-H322M) of the same compound?
A: 302 nM

Q: And the Activity (A-375 [12])?
A: 2.13%

Q: What about the GI50 (U-251) of the same compound?
A: 33.9 nM

Q: What about the T/C (HT-29 [13]) of the same compound?
A: 0.75%

Q: What about the Activity (A-375 [14]) of the same compound?
A: 64.95%

Q: What about the GI50 (SK-MEL-2) of the same compound?
A: 178 nM

Q: What about the GI50 (T47D) of the same compound?
A: 14.1 nM

Q: And the T/C (HT-29 [15])?
A: 0.73% and 0.18%

Q: And the GI50 (ACHN)?
A: 53.7 nM
